# Assays:
# Rattus norvegicus [1] = assay: Peripheral plasma levels in rats after oral administration of 100 mg/kg dose for 2 hr; type: functional, organism-based; set-up: dose 100 mg/kg
# How it was run: (§1)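 Rats received 100 mg/kg orally and were sampled for peripheral plasma. Concentrations were measured by Micrococcus luteus agar-diffusion microbiological assay in Antibiotic Medium 1, with zone sizes converted using the standard curve for the appropriate compound. Each value is the average of three rats per time point.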
# Haemophilus influenzae [2] = assay: In vitro antimicrobial activity against aerobic bacteria Haemophilus influenzae 76; type: functional
# Streptococcus [3] = assay: In vitro antimicrobial activity against aerobic bacteria Streptococcus B 5; type: functional
# Cutibacterium acnes = assay: In vitro antimicrobial activity against anaerobic bacteria propionibacterium acnes 79; type: functional
# Streptococcus [4] = assay: In vitro antimicrobial activity against aerobic bacteria Streptococcus C 24; type: functional
# Streptococcus [5] = assay: In vitro antimicrobial activity against aerobic bacteria Streptococcus D 2041; type: functional
# Rattus norvegicus [6] = assay: Peripheral plasma levels in rats after oral administration of 100 mg/kg dose for 4 hr; type: functional, organism-based; set-up: dose 100 mg/kg; how it was run: as §1
# [7] = test system: Prevotella melaninogenica; assay: In vitro antimicrobial activity against anaerobic bacteria bacteroides melaninogenicus 2736; type: functional
# [8] = test system: Bacteroides thetaiotaomicron; assay: In vitro antimicrobial activity against anaerobic bacteria bacteroides thetaiotaomicron 1438; type: functional
# Streptococcus sanguinis = assay: In vitro antimicrobial activity against aerobic bacteria Streptococcus sanguis MX132; type: functional
# Eikenella corrodens = assay: In vitro antimicrobial activity against anaerobic bacteria bacteroides corrodens 1874; type: functional
# Streptococcus [9] = assay: In vitro antimicrobial activity against aerobic bacteria Streptococcus B 8; type: functional
# Mus musculus [10] = assay: Peripheral plasma levels in mice after oral administration of 100 mg/kg dose for 2 hr; type: functional, organism-based; set-up: dose 100 mg/kg
# How it was run: (§2)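 Mice were given the compound orally and sampled for peripheral plasma at each time point. Plasma was assayed microbiologically against Micrococcus luteus seeded in Antibiotic Medium 1. Inhibition zone sizes were read, and concentrations were calculated from each compound's own standard curve. Each value is the mean of five mice per time point.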
# Streptococcus [11] = assay: In vitro antimicrobial activity against aerobic bacteria Streptococcus D 9960; type: functional
# Fusobacterium = assay: In vitro antimicrobial activity against anaerobic bacteria fusobacterium symbiosum 1470; type: functional
# Bacteroides fragilis [12] = assay: In vitro antimicrobial activity against anaerobic bacteria bacteroides fragilis 111; type: functional
# Haemophilus influenzae [13] = assay: In vitro antimicrobial activity against aerobic bacteria Haemophilus influenzae 465; type: functional
# [14] = test system: Staphylococcus epidermidis; assay: In vitro antimicrobial activity against aerobic bacteria Streptococcus epi 222; type: functional
# Rattus norvegicus [15] = assay: Peripheral plasma levels in rats after oral administration of 100 mg/kg dose for 0.5 hr; type: functional, organism-based; set-up: dose 100 mg/kg; how it was run: as §1
# [16] = test system: Haemophilus parainfluenzae; assay: In vitro antimicrobial activity against aerobic bacteria Haemophilus parainfluenzae 9796; type: functional
# [17] = test system: Fusobacterium necrophorum; assay: In vitro antimicrobial activity against anaerobic bacteria usobacterium necrophorum 6054A; type: functional
# Staphylococcus aureus [18] = assay: In vitro antimicrobial activity against aerobic bacteria Staphylococcus aureus 513E; type: functional
# Clostridium perfringens = assay: In vitro antimicrobial activity against anaerobic bacteria clostridium perfringens 81,; type: functional
# Streptococcus pneumoniae [19] = assay: In vitro antimicrobial activity against aerobic bacteria Streptococcus pneumoniae B1-438; type: functional, streptococcus pneum
# Collinsella aerofaciens = assay: In vitro antimicrobial activity against anaerobic bacteria eubacterium aerofaciens 1235; type: functional
# [20] = test system: Peptostreptococcus anaerobius; assay: In vitro antimicrobial activity against anaerobic bacteria eubacterium peptostreptococcus anaerobius 1428,; type: functional
# Mus musculus [21] = assay: Peripheral plasma levels in mice after oral administration of 100 mg/kg dose for 0.5 hr; type: functional, organism-based; set-up: dose 100 mg/kg; how it was run: as §2
# Staphylococcus aureus [22] = assay: In vitro antimicrobial activity against aerobic bacteria Staphylococcus aureus V135; type: functional
# Phocaeicola vulgatus = assay: In vitro antimicrobial activity against anaerobic bacteria bacteroides vulgatus 1211; type: functional
# Mus musculus [23] = assay: Peripheral plasma levels in mice after oral administration of 100 mg/kg dose for 1 hr; type: functional, organism-based; set-up: dose 100 mg/kg; how it was run: as §2
# [24] = In vitro antimicrobial activity against anaerobic bacteria peptostreptococcus intermedius 1264; type: functional
# Bacteroides fragilis [25] = assay: In vitro antimicrobial activity against anaerobic bacteria bacteroides fragilis 1936B,; type: functional
# Haemophilus influenzae [26] = assay: In vitro antimicrobial activity against aerobic bacteria Haemophilus influenzae MX366,; type: functional
# Clostridium septicum = assay: In vitro antimicrobial activity against anaerobic bacteria clostridium septicum 1128; type: functional
# [27] = test system: Prevotella melaninogenica; assay: In vitro antimicrobial activity against anaerobic bacteria bacteroides melaninogenicus 1856,; type: functional
# [28] = test system: Peptoniphilus asaccharolyticus; assay: In vitro antimicrobial activity against anaerobic bacteria peptococcus asaccharolyticus 1302; type: functional
# Bacteroides fragilis [29] = assay: In vitro antimicrobial activity against anaerobic bacteria bacteroides fragilis 1877; type: functional
# Rattus norvegicus [30] = assay: Peripheral plasma levels in rats after oral administration of 100 mg/kg dose for 0.25 hr; type: functional, organism-based; set-up: dose 100 mg/kg; how it was run: as §1
# Streptococcus [31] = assay: In vitro antimicrobial activity against aerobic bacteria Streptococcus B 14; type: functional
# Streptococcus [32] = assay: In vitro antimicrobial activity against aerobic bacteria Streptococcus D 8043; type: functional
# Rattus norvegicus [33] = assay: Peripheral plasma levels in rats after oral administration of 100 mg/kg dose for 1 hr; type: functional, organism-based; set-up: dose 100 mg/kg; how it was run: as §1
# Staphylococcus aureus [34] = assay: In vitro antimicrobial activity against aerobic bacteria Staphylococcus aureus V140,; type: functional
# Clostridioides difficile = assay: In vitro antimicrobial activity against anaerobic bacteria Clostridium difficile 2994; type: functional
# Mus musculus [35] = assay: Peripheral plasma levels in mice after oral administration of 100 mg/kg dose for 0.25 hr; type: functional, organism-based; set-up: dose 100 mg/kg; how it was run: as §2
# Streptococcus [36] = assay: In vitro antimicrobial activity against aerobic bacteria Streptococcus G Kruder; type: functional
# Chlamydia trachomatis = assay: In vitro antimicrobial activity against chlamydia trachomatis.; type: functional
# Enterococcus faecium = assay: In vitro antimicrobial activity against Streptococcus faecium X66; type: functional, streptococcus fae-cium
# Streptococcus pyogenes [37] = assay: In vivo effective dose against experimental infections in rodent caused by Streptococcus pyogenes C203 when administered orally; type: functional; conditions: po
# Staphylococcus aureus [38] = assay: In vitro antimicrobial activity against Staphylococcus aureus X1; type: functional
# Streptococcus pyogenes [39] = assay: In vivo effective dose against experimental infections in rodent caused by Streptococcus pyogenes C203 when administered sc; type: functional
# [40] = test system: Staphylococcus epidermidis; assay: In vitro antimicrobial activity against Staphylococcus epidermidis EPI1; type: functional
# Haemophilus influenzae [41] = assay: In vitro antimicrobial activity against Haemophilus influenzae.; type: functional
# Anaerococcus prevotii = assay: In vitro antimicrobial activity against anaerobic bacteria peptococcus prevoti 1281; type: functional
# Streptococcus pneumoniae [42] = assay: In vitro antimicrobial activity against Streptococcus pneumoniae; type: functional
# Streptococcus pyogenes [43] = assay: In vitro antimicrobial activity against Streptococcus pyogenes C203; type: functional
smiles,measurement,setting,value
CC[C@H]1OC(=O)[C@H](C)[C@@H](O[C@H]2C[C@@](C)(OC)[C@@H](O)[C@H](C)O2)[C@H](C)[C@@H](O[C@@H]2O[C@H](C)C[C@H](N(C)C)[C@H]2O)[C@](C)(O)C[C@@H](C)C(=O)[C@H](C)[C@@H](O)[C@]1(C)O [ERYTHROMYCIN],Concentration,Rattus norvegicus [1],0.2 µg ml-1 ml-1
same,MIC,Haemophilus influenzae [2],2 µg/mL
same,MIC,Streptococcus [3],0.06 µg/mL
same,MIC,Cutibacterium acnes,< 0.5 µg/mL
same,MIC,Streptococcus [4],0.12 µg/mL
same,MIC,Streptococcus [5],1 µg/mL
same,Concentration,Rattus norvegicus [6],0.4 µg ml-1 ml-1
same,MIC,[7],1 µg/mL
same,MIC,[8],1 µg/mL
same,MIC,Streptococcus sanguinis,0.03 µg/mL
same,MIC,Eikenella corrodens,1 µg/mL
same,MIC,Streptococcus [9],0.06 µg/mL
same,Concentration,Mus musculus [10],0.7 µg ml-1 ml-1
same,MIC,Streptococcus [11],2 µg/mL
same,MIC,Fusobacterium,2 µg/mL
same,MIC,Bacteroides fragilis [12],1 µg/mL
same,MIC,Haemophilus influenzae [13],4 µg/mL
same,MIC,[14],0.06 µg/mL
same,Concentration,Rattus norvegicus [15],0.1 µg ml-1 ml-1
same,MIC,[16],4 µg/mL
same,MIC,[17],2 µg/mL
same,MIC,Staphylococcus aureus [18],0.25 µg/mL
same,MIC,Clostridium perfringens,< 0.5 µg/mL
same,MIC,Streptococcus pneumoniae [19],6 µg/mL
same,MIC,Collinsella aerofaciens,< 0.5 µg/mL
same,MIC,[20],1 µg/mL
same,Concentration,Mus musculus [21],5.6 µg ml-1 ml-1
same,MIC,Staphylococcus aureus [22],0.25 µg/mL
same,MIC,Phocaeicola vulgatus,< 0.5 µg/mL
same,Concentration,Mus musculus [23],2.7 µg ml-1 ml-1
same,MIC,[24],< 0.5 µg/mL
same,MIC,Bacteroides fragilis [25],2 µg/mL
same,MIC,Haemophilus influenzae [26],4 µg/mL
same,MIC,Clostridium septicum,< 0.5 µg/mL
same,MIC,[27],2 µg/mL
same,MIC,[28],8 µg/mL
same,MIC,Bacteroides fragilis [29],4 µg/mL
same,Concentration,Rattus norvegicus [30],0.1 µg ml-1 ml-1
same,MIC,Streptococcus [31],0.12 µg/mL
same,MIC,Streptococcus [32],0.06 µg/mL
same,Concentration,Rattus norvegicus [33],0.1 µg ml-1 ml-1
same,MIC,Staphylococcus aureus [34],0.25 µg/mL
same,MIC,Clostridioides difficile,< 0.5 µg/mL
same,Concentration,Mus musculus [35],2.5 µg ml-1 ml-1
same,MIC,Streptococcus [36],0.1 µg/mL
CC[C@H]1C[C@@H](C)C(=O)/C=C/C(C)=C/[C@H](CO)[C@@H](CC)OC(=O)C[C@@H](O)[C@H](C)[C@H]1O[C@@H]1O[C@H](C)[C@@H](O)[C@H](N(C)C)[C@H]1O,MIC,Chlamydia trachomatis,0.5 µg/mL
same,MIC,Cutibacterium acnes,2 µg/mL
same,MIC,Enterococcus faecium,16 µg/mL
same,MIC,[7],> 8 µg/mL
same,MIC,[8],> 8 µg/mL
same,MIC,Eikenella corrodens,> 8 µg/mL
same,ED50,Streptococcus pyogenes [37],75 mg/kg
same,MIC,Staphylococcus aureus [38],4 µg/mL
same,MIC,Fusobacterium,> 8 µg/mL
same,MIC,Bacteroides fragilis [12],> 8 µg/mL
same,MIC,[17],8 µg/mL
same,MIC,Clostridium perfringens,2 µg/mL
same,ED50,Streptococcus pyogenes [39],> 30 mg/kg
same,MIC,Collinsella aerofaciens,2 µg/mL
same,MIC,[40],8 µg/mL
same,MIC,[20],> 8 µg/mL
same,MIC,Haemophilus influenzae [41],32 µg/mL
same,MIC,Anaerococcus prevotii,> 8 µg/mL
same,MIC,Phocaeicola vulgatus,> 8 µg/mL
same,MIC,Streptococcus pneumoniae [42],8 µg/mL
same,MIC,[24],> 8 µg/mL
same,MIC,Bacteroides fragilis [25],> 8 µg/mL
same,MIC,Streptococcus pyogenes [43],8 µg/mL
same,MIC,Clostridium septicum,2 µg/mL
same,MIC,[27],> 8 µg/mL
same,MIC,[28],> 8 µg/mL
same,MIC,Bacteroides fragilis [29],> 8 µg/mL
same,MIC,Clostridioides difficile,2 µg/mL

# From ChEMBL document CHEMBL1124186, “Synthesis and evaluation of tylosin-related macrolides modified at the aldehyde function: a new series of orally effective antibiotics” (1988)
